Test results published in ChEMBL document CHEMBL5678806, “NMS-P937, an orally available, specific small-molecule polo-like kinase 1 inhibitor with antitumor activity in solid and hematologic malignancies” (Mol Cancer Ther, 2012).
Calls of active or inactive are those of the source. The calls are words filed in the database; no cut-off is given here.

Columns and labels:
[1] = molecular target: Glycogen synthase kinase-3 beta (Homo sapiens, UniProt P49841); assay: Inhibition of GSK3beta (unknown origin) in presence of [gamma-33P]ATP
A2780 [2] = assay: Induction of cell cycle arrest in human A2780 cells assessed as accumulation of cells in G2/M phase by measuring NPM phosphorylation on Thr199 incubated for 24 hrs by Western blotting analysis; format: functional, cell-based; conditions: dose 0.02-0.2 µmol/L
In short: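 A2780 ovarian carcinoma cells treated 24 h with a range of concentrations, with DMSO and nocodazole controls. 20 µg protein extract separated by SDS-PAGE and immunoblotted with chemiluminescent detection. Probed for total and phospho-Thr210 PLK1, phospho-Ser10 histone H3, phospho-Thr199 NPM and phospho-Tyr15 CDK1. Total NPM, tubulin and total CDK1 served as loading controls.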

[3] = molecular target: Casein kinase I homolog 1 (Saccharomyces cerevisiae S288c) (UniProt P23291); assay: Inhibition of yeast CK1 assessed as residual activity at 1 uM relative to control
A2780 [4] = assay: In vivo inhibition of PLK1 in human A2780 cells xenografted in nu/nu mouse assessed as decreased TCTP phosphorylation on Ser46 at 60 mg/kg, po administered for 2 hrs by Western blotting analysis; format: functional, organism-based
SW948 = assay: Antiproliferative activity against human SW948 cells assessed as inhibition of cell growth incubated for 72 hrs by cell-titer glo assay; format: functional, cell-based; conditions: SW948, 72 h
HCC70 = assay: Antiproliferative activity against human HCC70 cells assessed as inhibition of cell growth incubated for 72 hrs by cell-titer glo assay; format: functional, cell-based; conditions: HCC70, 72 h
In short: (§1)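 Cells seeded at 10,000–30,000/cm² (adherent) or 100,000/mL (nonadherent) in medium with 10% fetal calf serum; after 24 h, treated in duplicate with serial dilutions for 72 h. Viable cell number read by CellTiter-Glo luminescence; IC50 from sigmoidal fit; at least two independent experiments.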

HCC 2998 = assay: Antiproliferative activity against human HCC 2998 cells assessed as inhibition of cell growth incubated for 72 hrs by cell-titer glo assay; format: functional, cell-based; conditions: HCC 2998, 72 h; in short: as §1
OVCAR-8 = assay: Antiproliferative activity against human OVCAR-8 cells assessed as inhibition of cell growth incubated for 72 hrs by cell-titer glo assay; format: functional, cell-based; conditions: OVCAR-8, 72 h
In short: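 Cells from ATCC or ECACC, kept in supplier-recommended medium with 1% penicillin-streptomycin at 37°C, 5% CO₂. Seeded at 10,000–30,000/cm² (adherent) or 100,000/mL (nonadherent) in medium with 10% fetal calf serum. Dosed after 24 h in duplicate with serial dilutions. Viable cells read by CellTiter-Glo 72 h later. IC50 from sigmoidal fit. At least two independent experiments.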

Hs-578T = assay: Antiproliferative activity against human Hs-578T cells assessed as inhibition of cell growth incubated for 72 hrs by cell-titer glo assay; format: functional, cell-based; in short: as §1
A2780 [5] = assay: Induction of mitosis in human A2780 cells xenografted in nu/nu mouse assessed as decreased Histone H3 phosphorylation on Ser10 at 60 mg/kg, po administered for 12 to 24 hrs by immunohistochemistry analysis; format: functional, organism-based; conditions: time lower […], time upper 24.0 hrs
U2OS = assay: Induction of apoptosis in human U2OS cells assessed as colocalization of cells by measuring Histone H3 phosphorylation on Ser10 incubated for 24 hrs by DRAQ 5 staining based high content imaging assay relative to control; format: functional
UACC-62 = assay: Antiproliferative activity against human UACC-62 cells assessed as inhibition of cell growth incubated for 72 hrs by cell-titer glo assay; format: functional, cell-based; conditions: UACC-62, 72 h
[6] = AUC in male cynomolgus monkey at 5 mg/kg, po by LC-MS analysis; format: ADME, organism-based, Macaca fascicularis; conditions: in vivo
Activated CDC42 kinase 1 = Activated CDC42 kinase 1 (Homo sapiens, UniProt Q07912); assay: Inhibition of ACK1 (unknown origin) in presence of [gamma-33P]ATP
[7] = molecular target: Maternal embryonic leucine zipper kinase (Homo sapiens) (UniProt Q14680); assay: Inhibition of MELK (unknown origin) at 10 micromol/L in presence of [gamma-33P]ATP relative to control; conditions: dose 10.0 µmol/L
[8] = Cmax in male cynomolgus monkey at 5 mg/kg, iv by LC-MS analysis; format: ADME, organism-based, Macaca fascicularis; conditions: in vivo
[9] = molecular target: Epidermal growth factor receptor (Homo sapiens, UniProt P00533); assay: Inhibition of EGFR1 (unknown origin) in presence of [gamma-33P]ATP
T84 = assay: Antiproliferative activity against human T84 cells assessed as inhibition of cell growth incubated for 72 hrs by cell-titer glo assay; format: functional, cell-based; conditions: T84, 72 h
[10] = molecular target: Angiopoietin-1 receptor (Homo sapiens) (UniProt Q02763); assay: Inhibition of N-terminal His6-tagged recombinant human Tie2 (771 to end residues) expressed in baculovirus infected Sf21 cells assessed as residual activity at 0.1 uM relative to control
[11] = molecular target: Serine/threonine-protein kinase MARK2 (Homo sapiens) (UniProt Q7KZI7); assay: Inhibition of N-terminal His6-tagged recombinant full-length human PAR-1Balpha expressed in baculovirus infected Sf21 cells assessed as residual activity at 1 uM relative to control
T98G = assay: Antiproliferative activity against human T98G cells assessed as inhibition of cell growth incubated for 72 hrs by cell-titer glo assay; format: functional, cell-based
[12] = molecular target: Fibroblast growth factor receptor 4 (Homo sapiens) (UniProt P22455); assay: Inhibition of N-terminal His6-tagged recombinant human FGFR4 (442 to 755 residues) expressed in baculovirus infected Sf21 cells assessed as residual activity at 1 uM relative to control
[13] = molecular target: Proto-oncogene tyrosine-protein kinase ROS (Homo sapiens, UniProt P08922); assay: Inhibition of ROS (unknown origin) in presence of [gamma-33P]ATP
[14] = molecular target: Insulin receptor-related protein (Homo sapiens) (UniProt P14616); assay: Inhibition of N-terminal 6His-tagged recombinant human IRR (944 to 1266 residues) expressed in baculovirus infected Sf21 cells assessed as residual activity at 1 uM relative to control
[15] = Antiproliferative activity against human HCC15 cells assessed as inhibition of cell growth incubated for 72 hrs by cell-titer glo assay; format: functional, cell-based; conditions: HCC15, 72 h; in short: as §1
HT-29 = assay: Antitumor activity against human HT-29 cells xenografted in nu/nu mouse assessed as tumor growth inhibition at 45 mg/kg, po administered for 3 days and measured after 1 day relative to control; format: functional; conditions: HT-29, 72 h, time 3 day, read-out: TGI
[16] = molecular target: Serine/threonine-protein kinase STK11 (Homo sapiens) (UniProt Q15831); assay: Inhibition of N-terminal 6His-tagged recombinant full-length human LKB1 expressed in Sf21 cells assessed as residual activity at 0.1 uM relative to control
HCC78 = assay: Antiproliferative activity against human HCC78 cells assessed as inhibition of cell growth incubated for 72 hrs by cell-titer glo assay; format: functional, cell-based; conditions: HCC78, 72 h; in short: as §1
[17] = molecular target: Maternal embryonic leucine zipper kinase (Homo sapiens) (UniProt Q14680); assay: Inhibition of N-terminal GST-tagged recombinant human MELK (1 to 340 residues) expressed in baculovirus infected Sf21 cells assessed as residual activity at 1 uM relative to control

Maternal embryonic leucine zipper kinase (Homo sapiens), sequence (Q14680 whole entry, looked up, the tested form may be a part): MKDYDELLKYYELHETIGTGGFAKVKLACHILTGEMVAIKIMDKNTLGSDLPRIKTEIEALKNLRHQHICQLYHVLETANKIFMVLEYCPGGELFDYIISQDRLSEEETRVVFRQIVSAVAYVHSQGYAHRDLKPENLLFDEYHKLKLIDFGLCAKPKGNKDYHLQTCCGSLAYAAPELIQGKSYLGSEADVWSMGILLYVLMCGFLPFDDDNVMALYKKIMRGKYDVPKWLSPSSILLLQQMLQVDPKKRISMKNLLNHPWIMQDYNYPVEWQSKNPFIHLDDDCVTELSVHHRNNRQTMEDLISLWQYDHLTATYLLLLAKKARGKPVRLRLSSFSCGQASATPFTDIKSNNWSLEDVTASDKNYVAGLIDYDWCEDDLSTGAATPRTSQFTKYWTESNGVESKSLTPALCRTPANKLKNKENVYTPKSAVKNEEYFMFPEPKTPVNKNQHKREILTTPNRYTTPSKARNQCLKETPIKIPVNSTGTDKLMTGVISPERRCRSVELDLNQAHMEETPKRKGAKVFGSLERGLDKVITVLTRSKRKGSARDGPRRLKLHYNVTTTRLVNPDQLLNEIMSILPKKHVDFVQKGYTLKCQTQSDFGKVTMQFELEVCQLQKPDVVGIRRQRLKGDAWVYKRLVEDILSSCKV
Serine/threonine-protein kinase MARK2 (Homo sapiens), sequence (Q7KZI7 whole entry): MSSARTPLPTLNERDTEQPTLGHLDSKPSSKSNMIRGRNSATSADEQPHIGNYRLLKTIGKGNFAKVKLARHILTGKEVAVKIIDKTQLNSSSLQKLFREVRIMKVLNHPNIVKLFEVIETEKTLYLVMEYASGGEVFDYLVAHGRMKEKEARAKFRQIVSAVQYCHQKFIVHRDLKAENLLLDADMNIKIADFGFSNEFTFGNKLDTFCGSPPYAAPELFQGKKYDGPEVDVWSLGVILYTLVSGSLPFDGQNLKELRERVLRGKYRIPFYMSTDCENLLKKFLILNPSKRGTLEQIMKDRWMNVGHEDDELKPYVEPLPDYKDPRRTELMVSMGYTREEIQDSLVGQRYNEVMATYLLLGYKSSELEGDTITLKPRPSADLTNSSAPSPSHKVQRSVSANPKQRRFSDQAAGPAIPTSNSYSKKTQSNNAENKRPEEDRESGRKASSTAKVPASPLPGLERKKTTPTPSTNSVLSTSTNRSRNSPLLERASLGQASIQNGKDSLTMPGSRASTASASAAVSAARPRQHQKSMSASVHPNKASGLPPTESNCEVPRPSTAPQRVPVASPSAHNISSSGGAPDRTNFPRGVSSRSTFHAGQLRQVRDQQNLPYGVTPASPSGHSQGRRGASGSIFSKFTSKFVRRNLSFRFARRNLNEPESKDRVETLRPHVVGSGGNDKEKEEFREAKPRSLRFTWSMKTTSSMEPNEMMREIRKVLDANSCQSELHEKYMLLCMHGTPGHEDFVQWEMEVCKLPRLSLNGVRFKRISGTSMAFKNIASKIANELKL
Casein kinase I homolog 1 (Saccharomyces cerevisiae S288c), sequence (P23291 whole entry): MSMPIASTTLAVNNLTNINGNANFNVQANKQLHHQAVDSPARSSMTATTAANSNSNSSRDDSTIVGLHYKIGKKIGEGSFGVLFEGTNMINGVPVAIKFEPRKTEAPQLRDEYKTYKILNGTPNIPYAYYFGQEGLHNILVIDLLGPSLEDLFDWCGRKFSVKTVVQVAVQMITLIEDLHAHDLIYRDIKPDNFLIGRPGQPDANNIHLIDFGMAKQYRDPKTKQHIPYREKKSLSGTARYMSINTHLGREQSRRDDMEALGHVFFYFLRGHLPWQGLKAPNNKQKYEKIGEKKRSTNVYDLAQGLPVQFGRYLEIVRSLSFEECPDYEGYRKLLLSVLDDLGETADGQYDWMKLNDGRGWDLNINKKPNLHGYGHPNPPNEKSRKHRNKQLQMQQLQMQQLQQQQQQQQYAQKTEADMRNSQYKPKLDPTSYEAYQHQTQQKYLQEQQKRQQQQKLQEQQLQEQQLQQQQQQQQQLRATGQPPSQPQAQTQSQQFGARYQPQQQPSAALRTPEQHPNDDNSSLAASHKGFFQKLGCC
Insulin receptor-related protein (Homo sapiens), sequence (P14616 27-742 limits assumed): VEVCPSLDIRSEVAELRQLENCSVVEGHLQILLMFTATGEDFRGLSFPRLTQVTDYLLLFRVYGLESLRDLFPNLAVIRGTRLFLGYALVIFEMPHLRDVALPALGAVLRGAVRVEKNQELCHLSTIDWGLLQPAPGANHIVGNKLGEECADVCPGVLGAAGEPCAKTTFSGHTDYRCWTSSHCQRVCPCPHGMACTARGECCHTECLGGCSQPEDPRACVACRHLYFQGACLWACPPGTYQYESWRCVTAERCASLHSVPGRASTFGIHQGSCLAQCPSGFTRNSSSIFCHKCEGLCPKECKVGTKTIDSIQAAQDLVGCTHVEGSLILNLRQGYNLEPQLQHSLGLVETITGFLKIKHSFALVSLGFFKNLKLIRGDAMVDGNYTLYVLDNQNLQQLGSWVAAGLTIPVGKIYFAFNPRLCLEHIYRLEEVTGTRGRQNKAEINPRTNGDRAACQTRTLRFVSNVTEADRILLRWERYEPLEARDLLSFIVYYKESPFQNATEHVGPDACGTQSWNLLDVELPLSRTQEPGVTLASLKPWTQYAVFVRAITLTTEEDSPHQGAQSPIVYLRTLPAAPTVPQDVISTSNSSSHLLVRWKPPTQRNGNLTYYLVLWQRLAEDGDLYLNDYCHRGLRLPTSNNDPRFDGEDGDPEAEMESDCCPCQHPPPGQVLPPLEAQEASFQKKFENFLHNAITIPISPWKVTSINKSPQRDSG
Insulin receptor-related protein (Homo sapiens), sequence (P14616 747-1297 limits assumed): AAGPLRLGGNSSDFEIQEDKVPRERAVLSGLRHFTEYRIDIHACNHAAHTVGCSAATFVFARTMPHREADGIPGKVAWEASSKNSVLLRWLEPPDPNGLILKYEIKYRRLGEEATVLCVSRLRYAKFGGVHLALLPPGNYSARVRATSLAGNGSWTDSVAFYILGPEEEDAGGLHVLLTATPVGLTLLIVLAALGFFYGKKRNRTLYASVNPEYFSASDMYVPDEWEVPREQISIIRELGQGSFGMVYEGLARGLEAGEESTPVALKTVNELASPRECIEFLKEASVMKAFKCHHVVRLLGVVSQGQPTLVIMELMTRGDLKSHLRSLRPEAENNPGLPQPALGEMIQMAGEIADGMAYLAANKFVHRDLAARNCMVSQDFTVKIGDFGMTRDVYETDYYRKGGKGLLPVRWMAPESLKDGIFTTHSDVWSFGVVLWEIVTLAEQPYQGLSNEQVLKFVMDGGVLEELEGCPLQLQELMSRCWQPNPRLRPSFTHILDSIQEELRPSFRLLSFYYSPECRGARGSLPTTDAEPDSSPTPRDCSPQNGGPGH
Serine/threonine-protein kinase STK11 (Homo sapiens), sequence (Q15831 whole entry): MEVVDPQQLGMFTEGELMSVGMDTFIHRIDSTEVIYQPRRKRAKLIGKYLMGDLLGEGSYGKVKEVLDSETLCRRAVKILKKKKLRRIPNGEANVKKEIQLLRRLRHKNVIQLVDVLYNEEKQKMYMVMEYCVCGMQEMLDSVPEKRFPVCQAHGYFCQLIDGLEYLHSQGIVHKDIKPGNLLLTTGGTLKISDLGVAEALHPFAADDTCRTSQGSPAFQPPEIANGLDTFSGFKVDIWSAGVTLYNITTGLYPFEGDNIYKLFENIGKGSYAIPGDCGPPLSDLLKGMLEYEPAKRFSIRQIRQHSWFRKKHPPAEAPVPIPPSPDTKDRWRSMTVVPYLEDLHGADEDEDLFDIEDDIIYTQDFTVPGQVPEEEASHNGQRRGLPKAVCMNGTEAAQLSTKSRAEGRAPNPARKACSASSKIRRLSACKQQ
Glycogen synthase kinase-3 beta, sequence (P49841 whole entry): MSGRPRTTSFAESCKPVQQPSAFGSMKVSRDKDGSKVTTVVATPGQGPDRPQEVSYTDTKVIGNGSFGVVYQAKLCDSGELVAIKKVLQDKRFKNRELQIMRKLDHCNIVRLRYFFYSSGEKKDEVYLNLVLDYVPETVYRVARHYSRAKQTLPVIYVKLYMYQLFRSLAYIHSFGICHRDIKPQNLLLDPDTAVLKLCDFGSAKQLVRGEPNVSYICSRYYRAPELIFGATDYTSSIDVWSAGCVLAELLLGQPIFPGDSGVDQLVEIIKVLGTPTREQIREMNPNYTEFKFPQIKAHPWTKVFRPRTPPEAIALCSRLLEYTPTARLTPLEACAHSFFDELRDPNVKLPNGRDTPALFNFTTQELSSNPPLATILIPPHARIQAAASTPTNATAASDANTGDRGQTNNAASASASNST
Fibroblast growth factor receptor 4 (Homo sapiens), sequence (P22455 22-802 limits assumed): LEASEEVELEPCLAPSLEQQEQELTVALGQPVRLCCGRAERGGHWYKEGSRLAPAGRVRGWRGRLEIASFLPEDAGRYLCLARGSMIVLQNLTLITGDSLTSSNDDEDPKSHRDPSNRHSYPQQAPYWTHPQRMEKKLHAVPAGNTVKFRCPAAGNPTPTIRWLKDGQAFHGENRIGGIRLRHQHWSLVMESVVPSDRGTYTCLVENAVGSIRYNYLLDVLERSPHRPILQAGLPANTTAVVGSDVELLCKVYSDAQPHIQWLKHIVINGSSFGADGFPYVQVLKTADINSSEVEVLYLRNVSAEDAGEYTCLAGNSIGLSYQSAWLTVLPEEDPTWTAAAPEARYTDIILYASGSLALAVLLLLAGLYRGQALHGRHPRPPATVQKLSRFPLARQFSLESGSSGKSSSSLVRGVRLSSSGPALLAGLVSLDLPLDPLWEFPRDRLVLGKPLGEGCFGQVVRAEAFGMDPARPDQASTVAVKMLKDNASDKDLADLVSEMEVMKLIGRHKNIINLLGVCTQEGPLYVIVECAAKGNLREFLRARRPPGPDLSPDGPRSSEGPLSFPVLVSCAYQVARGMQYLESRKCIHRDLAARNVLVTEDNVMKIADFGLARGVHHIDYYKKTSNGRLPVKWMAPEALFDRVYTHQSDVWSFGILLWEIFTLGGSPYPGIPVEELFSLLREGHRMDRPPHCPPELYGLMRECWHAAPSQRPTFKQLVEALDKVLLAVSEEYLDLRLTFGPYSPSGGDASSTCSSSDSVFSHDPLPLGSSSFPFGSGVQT

With `CN1CCN(c2ccc(OC(F)(F)F)c(Nc3ncc4c(n3)-c3c(c(C(N)=O)nn3CCO)CC4)c2)CC1` [ONVANSERTIB] the IC50 [1] was greater than 10 µM, the Activity (A2780 [2]) was “Dose-Dependent Effect” and the Activity [3] was 24%. The inhibition (A2780 [4]) was “Active”, the IC50 (SW948) was 124 nM and the IC50 (HCC70) was 279 nM. It also gave an IC50 (HCC 2998) of 132 nM, an IC50 (OVCAR-8) of 59 nM and an IC50 (Hs-578T) of 251 nM. For the same molecule, the Activity (A2780 [5]) was “Active”, the Activity (U2OS) was 13% and the IC50 (UACC-62) was 103 nM. It also gave an AUC [6] of 14.8 µM·h, an IC50 (Activated CDC42 kinase 1) greater than 10 µM and an inhibition [7] of 95.5%. It also gave a Cmax [8] of 3000 nM, an IC50 [9] greater than 10 µM and an IC50 (T84) of 174 nM. The Activity [10] was 113%, the Activity [11] was 87% and the IC50 (T98G) was 228 nM. It also gave an Activity [12] of 90%, an IC50 [13] greater than 10 µM and an Activity [14] of 114%. It also gave an IC50 [15] of 15 nM, an inhibition in vivo at 45 mg/kg (HT-29) of 72% and an Activity [16] of 113%. For the same molecule, the IC50 (HCC78) was 340 nM and the Activity [17] was 71%.
